Conditions in all cases: Neutrophil
A short description of test [1]: Antiinflammatory activity in human neutrophils assessed as inhibition of fMLP/cytochalasin B-induced superoxide anion production after 5 mins by spectrophotometer analysis. The test is classed as functional, cell-based. The method, boiled down: (§1)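 Donor neutrophils (6 × 10^5/mL) prepared as for elastase, with 0.5 mg/mL ferricytochrome c and 1 mM Ca2+. Equilibrated 2 min at 37 °C, compound or DMSO 5 min, CB 1 μg/mL 3 min, then fMLP 100 nM 10 min. A550 monitored continuously with stirring. SOD (100 U/mL)-inhibitable reduction, ε = 21.1/mM/10 mm. Mean ± SEM, n = 3-4.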

Test [2] in a line: Antiinflammatory activity in human neutrophils assessed as inhibition of fMLP/cytochalasin B-induced elastase release using MeO-Suc-Ala-Ala-Pro-Val-p-nitroanilide as elastase substrate after 5 mins. The class given is functional, cell-based. The method, boiled down: (§2)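 Neutrophils isolated from venous blood of healthy adult volunteers (20-28 y) by dextran sedimentation, Ficoll-Hypaque centrifugation and hypotonic erythrocyte lysis, >98% viable, kept in Ca2+-free HBSS pH 7.4 at 4 °C. Cells (6 × 10^5/mL) given 100 μM substrate, equilibrated 2 min at 37 °C, compound 5 min, then fMLP 100 nM/CB 0.5 μg/mL; A405 monitored continuously. Mean ± SEM, n = 3-4.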

Test [3] in a line: Antiinflammatory activity in human neutrophils assessed as inhibition of fMLP/cytochalasin B-induced superoxide anion production at 10 ug/mL after 5 mins by spectrophotometer analysis. The class given is functional. Put shortly: as §1
Test [4] can be described thus: Antiinflammatory activity in human neutrophils assessed as inhibition of fMLP/cytochalasin B-induced elastase release using MeO-Suc-Ala-Ala-Pro-Val-p-nitroanilide as elastase substrate at 10 ug/mL after 5 mins. The test is classed as functional. The method, boiled down: as §2

For `O=c1cc(N2CCOCC2)oc2c(-c3ccccc3)cccc12` [LY-294002], the results for the IC50 in test [1] and in test [2] were 1.09 µM and 1.98 µM, respectively.

In the case of `C/C=C(/C)C(=O)OCC(C)(OC)c1ccc(C)cc1O` (stereo not drawn), the inhibition at 10 µg/mL is 14.7% in test [3] and 13.6% in test [4].

On to `C=C(CO)c1ccc(C)cc1O`, for which the values for the inhibition at 10 µg/mL in test [3] and in test [4] were 2.67% and 1.86%, respectively.

In the case of `CC(=O)c1ccc(CO)cc1O`, the IC50 was determined as 8.13 µM in test [1] and 6.38 µM in test [2].

For `Cc1ccc2c(c1)OC(C)(O)C2=O` (stereo not drawn), the inhibition at 10 µg/mL in test [3] amounted to 0.02%; in test [4], 17.3%.

For `C=C1CC[C@]2(C)CC[C@]3(C)[C@H](CC[C@@H]4[C@@]5(C)CC[C@H](OC(C)=O)C(C)(C)[C@@H]5CC[C@]43C)[C@H]2[C@@H]1C` [TARAXASTEROL ACETATE], the inhibition at 10 µg/mL in test [3] stood at 0.68%; in test [4] it was 4.73%.

Consider `C/C=C(/C)C(=O)O[C@@H]1Oc2cc(C)ccc2[C@@]1(C)O` (relative stereo) [EUPATOBENZOFURAN], for which, in test [3], the inhibition at 10 µg/mL was 37.1%. In addition, the half-inhibitory concentration (IC50) in test [2] came out at 11.3 µM.

For `C/C=C(\C)C(=O)Oc1cc(C)ccc1C(C)COC(C)=O` (stereo not drawn), the half-maximal inhibitory concentration (IC50) in test [1] worked out at 18.4 µM. For the same compound, the inhibition at 10 µg/mL in test [4] was 21.6%.

With `CC(=O)C(=O)c1ccc(C)cc1O`, the inhibition at 10 µg/mL in test [3] was found to be 10.1%; in test [4] it was 37.3%.

With `Cc1ccc2c(c1)OC1OC3(CCC21O)c1ccc(C)cc1OC3O` (stereo not drawn), the inhibition at 10 µg/mL in test [3] is 4.37%; in test [4], 13%.

Turning to `C=C(COC(C)=O)c1ccc(C)cc1OC(=O)/C(C)=C/C`, in test [1], the IC50 was 8.5 µM. Moreover, the inhibition at 10 µg/mL in test [4] was 36.6%.

With `C=C(C)c1cc2cc(C(C)=O)c(O)cc2o1` [EUPARIN], the values for the inhibition at 10 µg/mL in test [3] and in test [4] were 13.7% and 12.6%, respectively.

Consider `C=C(COC(=O)C(C)C)c1ccc(C)cc1O`, for which the inhibition at 10 µg/mL in test [3] is 32.7%. In addition, the IC50 in test [2] is 16.1 µM.

For the compound `O=c1ccc2ccccc2o1` [COUMARIN], the results for the inhibition at 10 µg/mL in test [3] and in test [4] were 8.5% and 23.8%, respectively.

Regarding `C/C=C(/C)C(=O)OCC(O)(COC(C)=O)c1ccc(C)cc1O` (stereo not drawn), the IC50 was 13.1 µM in test [1] and 6.27 µM in test [2].

Consider `C=C(COC(=O)/C(C)=C\C)c1ccc(C)cc1O`, for which the inhibition at 10 µg/mL in test [3] came to 20.3%; in test [4], 23%.

In the case of `C=C(COC(=O)CC(C)C)c1ccc(C)cc1O`, the inhibition at 10 µg/mL in test [3] came to 39.6%. Further, in test [2], the IC50 is 18.3 µM.

As for `COC(C)(COC(=O)C(C)C)c1ccc(C)cc1O` (stereo not drawn), in test [1], the IC50 was determined as 8.19 µM. In addition, the inhibition at 10 µg/mL in test [4] is 30%.

As for `C/C=C(\C)C(=O)Oc1cc(C)ccc1C1(COC(C)=O)CO1` (stereo not drawn), the IC50 turned out to be 8.32 µM in test [1] and 25.8 µM in test [2].

In general, IC50 refers to the midpoint of a concentration-inhibition curve. One may read the inhibition as how much of the control response was suppressed.

Source of the values: ChEMBL document CHEMBL1795259, “Thymol, benzofuranoid, and phenylpropanoid derivatives: anti-inflammatory constituents from Eupatorium cannabinum” (J Nat Prod, 2011).
